In general, IC50 refers to the concentration that inhibits the measured activity by half.

Structures are written as SMILES. Where two headings read alike, the source gives them in different places.

Assay [1] addresses human 20S proteasome ChT-L site (Homo sapiens, UniProt P20618+P28074). The assay can be described thus: Proteasome inhibition assay, chymotrypsin-like site, fluorogenic substrate. In kind it is biochemical. The procedure, abridged:
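Human recombinant 20S proteasome, 3 µg/mL in buffer (100 mM Tris pH 7.5, 0.5 mM EDTA, 0.03% SDS), preincubated 30 min at 37 °C with test compound or 25% DMSO vehicle. Reaction started with site-selective AMC substrate (Suc-LLVY-AMC for ChT-L) and run 30 min at 37 °C. Eleven-point 3-fold series, 1.0 µM–[…] final, in triplicate. Fluorescence read at ex 365/em 450 nm; data scaled to internal controls; IC50 from four-parameter logistic fit.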

Assay [2] deals with NCI-H460 cells. The assay is described as follows: Cytotoxicity assay to NCI-H460 human lung carcinoma cells. Format: cell-based.
Assay [3] deals with HCT116 cells. The assay can be described thus: Cytotoxicity to HCT116 colon adenocarcinoma cell line. Format: cell-based.
In assay [4] the target is human 20S proteasome T-L site (Homo sapiens, UniProt P49720+Q99436). The assay can be described thus: Proteasome inhibition assay, trypsin-like site, fluorogenic substrate. In kind it is biochemical.
The test system of assay [5] is SKBR3 cells (Her2+). The assay is described as follows: Cell proliferation assay. In kind it is cell-based. The following applies: Homo sapiens, SK-BR-3, read-out: SKBR3 IC50.
Assay [6] concerns the target human 20S proteasome C-L site (Homo sapiens, UniProt P28072+Q99436). The assay is described as follows: Proteasome inhibition assay, caspase-like site, fluorogenic substrate. In kind it is biochemical.
The test system of assay [7] is MDA-MB-468 cells (Her2-). The assay can be described thus: Cell proliferation assay. Format: cell-based. The following applies: Homo sapiens, MDA-MB-468, read-out: MDA-MB-468 IC50.
The mark [8] stands for this setting: Homo sapiens, NCI-H460, read-out: NCI-H460 IC50.
The mark [9] stands for this setting: Homo sapiens, HCT-116, read-out: HCT116 IC50.

Regarding `CCCCCC(=O)N[C@H](C(=O)N[C@@H](CCS(=O)(=O)CCN)C(=O)N[C@@H](CC(C)C)C(=O)[C@@]1(C)CO1)C(C)C` [Analogue 7, N-((S)-1-(((S)-4-((2-aminoethyl)sulfonyl)-1-(((S)-4-methyl-1-((R)-2-methyloxiran-2-yl)-1oxopentan-2-yl)amino)-1-oxobutan-2-yl)amino)-3-methyl-1-oxobutan-2-yl)hexanamide], the IC50 was 42.2 ± 5.4 nM in assay [1], 34 nM in assay [2] (setting [8]) and 624 nM in assay [3] (setting [9]).
With `CCCCCC(=O)N[C@H](C(=O)N[C@@H](CCS(=O)(=O)CCNC(=O)OC(C)(C)C)C(=O)N[C@@H](CC(C)C)C(=O)[C@@]1(C)CO1)C(C)C` [Analogue 7-Boc, tert-Butyl (2-(((S)-3-((S)-2-hexanamido-3-methylbutanamido)-4-(((S)-4-methyl-1-((R)-2methyloxiran-2-yl)-1-oxopentan-2-yl)amino)-4-oxobutyl)sulfonyl)ethyl)carbamate], the IC50 in assay [1] is 14.2 ± 2.4 nM; in assay [2] (setting [8]), 2.1 ± 0.16 nM; in assay [3] (setting [9]), 4.8 ± 0.27 nM.
Regarding `CC(C)C[C@H](NC(=O)[C@H](CCS(=O)(=O)CCN)NC(=O)[C@H](Cc1ccccc1)NC(=O)Cc1ccccc1)C(=O)[C@@]1(C)CO1` [Analogue 8, (S)-4-((2-Aminoethyl)sulfonyl)-N-((S)-4-methyl-1-((R)-2-methyloxiran-2-yl)-1-oxopentan-2yl)-2-((S)-3-phenyl-2-(2-phenylacetamido)propanamido)butanamide], the IC50 in assay [2] (setting [8]) came out at 34.2 nM; in assay [3] (setting [9]), 165 nM.
As to `CC(C)C[C@H](NC(=O)[C@H](CCS(=O)(=O)CCNC(=O)OC(C)(C)C)NC(=O)[C@H](Cc1ccccc1)NC(=O)Cc1ccccc1)C(=O)[C@@]1(C)CO1` [Analogue 8-Boc, tert-Butyl (2-(((S)-4-(((S)-4-methyl-1-((R)-2-methyloxiran-2-yl)-1-oxopentan-2-yl)amino)-4oxo-3-((S)-3-phenyl-2-(2-phenylacetamido)propanamido)butyl)sulfonyl)ethyl)carbamate], the IC50 in assay [2] (setting [8]) is 8.5 ± 1.2 nM; in assay [3] (setting [9]), 4.8 ± 0.35 nM.
For `CCCCCC(=O)N[C@H](C(=O)N[C@@H](CCS(=O)(=O)CCN)C(=O)N[C@@H](Cc1ccccc1)C(=O)[C@@]1(C)CO1)C(C)C` [Analogue 9, N-((S)-1-(((S)-4-((2-Aminoethyl)sulfonyl)-1-(((S)-1-((R)-2-methyloxiran-2-yl)-1-oxo-3phenylpropan-2-yl)amino)-1-oxobutan-2-yl)amino)-3-methyl-1-oxobutan-2-yl)hexanamide], the IC50 in assay [2] (setting [8]) was 33.4 nM; in assay [3] (setting [9]), 882 nM.
With `CCCCCC(=O)N[C@H](C(=O)N[C@@H](CCS(=O)(=O)CCNC(=O)OC(C)(C)C)C(=O)N[C@@H](Cc1ccccc1)C(=O)[C@@]1(C)CO1)C(C)C` [Analogue 9-Boc, tert-Butyl (2-(((S)-3-((S)-2-hexanamido-3-methylbutanamido)-4-(((S)-1-((R)-2methyloxiran-2-yl)-1-oxo-3-phenylpropan-2-yl)amino)-4oxobutyl)sulfonyl)ethyl)carbamate], the IC50 was 2.6 ± 0.12 nM in assay [2] (setting [8]) and 1.3 ± 0.2 nM in assay [3] (setting [9]).
In the case of `C[C@]1(C(=O)[C@H](Cc2ccccc2)NC(=O)[C@H](CCS(=O)(=O)CCN)NC(=O)[C@H](Cc2ccccc2)NC(=O)Cc2ccccc2)CO1` [Analogue 10, (S)-4-((2-Aminoethyl)sulfonyl)-N-((S)-1-((R)-2-methyloxiran-2-yl)-1-oxo-3-phenylpropan-2yl)-2-((S)-3-phenyl-2-(2-phenylacetamido)propanamido)butanamide], the figures for the IC50 in assay [2] (setting [8]) and in assay [3] (setting [9]) were 304 nM and 698 nM, respectively.
In the case of `CC(C)(C)OC(=O)NCCS(=O)(=O)CC[C@H](NC(=O)[C@H](Cc1ccccc1)NC(=O)Cc1ccccc1)C(=O)N[C@@H](Cc1ccccc1)C(=O)[C@@]1(C)CO1` [Analogue 10-Boc, tert-Butyl (2-(((S)-4-(((S)-1-((R)-2-methyloxiran-2-yl)-1-oxo-3-phenylpropan-2-yl)amino)-4oxo-3-((S)-3-phenyl-2-(2-phenylacetamido)propanamido)butyl)sulfonyl)ethyl)carbamate], the IC50 in assay [2] (setting [8]) amounted to 21 ± 1.3 nM; in assay [3] (setting [9]), 10.9 ± 0.98 nM.
As to `CCCCCC(=O)N[C@H](C(=O)N[C@@H](CCS(=O)(=O)c1ccc(N)cc1)C(=O)N[C@@H](CC(C)C)C(=O)[C@@]1(C)CO1)C(C)C` [Analogue 13, N-((S)-1-(((S)-4-((4-Aminophenyl)sulfonyl)-1-(((S)-4-methyl-1-((R)-2-methyloxiran-2-yl)-1oxopentan-2-yl)amino)-1-oxobutan-2-yl)amino)-3-methyl-1-oxobutan-2-yl)hexanamide], the IC50 in assay [1] was determined as 1.5 ± 0.2 nM; in assay [4], 14 nM; in assay [5], 0.43 nM; in assay [6] it was 540 nM; in assay [2] (setting [8]) it was 1.8 ± 0.1 nM; in assay [3] (setting [9]) it was 2.6 ± 0.2 nM.
In the case of `CCCCCC(=O)N[C@H](C(=O)N[C@@H](CCS(=O)(=O)c1ccc(NC(=O)OC(C)(C)C)cc1)C(=O)N[C@@H](CC(C)C)C(=O)[C@@]1(C)CO1)C(C)C` [Analogue 13-Boc, tert-Butyl (4-(((S)-3-((S)-2-hexanamido-3-methylbutanamido)-4-(((S)-4-methyl-1-((R)-2methyloxiran-2-yl)-1-oxopentan-2-yl)amino)-4-oxobutyl)sulfonyl)phenyl)carbamate], in assay [3] (setting [9]), the IC50 turned out to be 4.9 ± 0.1 nM.
As to `CCCCCC(=O)N[C@H](C(=O)N[C@@H](CCC(=O)N[C@@H](CC(C)C)C(=O)[C@@]1(C)CO1)C(=O)N[C@@H](CC(C)C)C(=O)[C@@]1(C)CO1)C(C)C` [Analogue 14, (S)-2-((S)-2-Hexanamido-3-methylbutanamido)-N1,N5-bis((S)-4-methyl-1-((R)-2methyloxiran-2-yl)-1-oxopentan-2-yl)pentanediamide], the IC50 in assay [1] came out at 1.9 ± 0.1 nM; in assay [4] it was 98 nM; in assay [6], 150 nM; in assay [2] (setting [8]), 5.4 ± 1 nM; in assay [3] (setting [9]), 0.2 ± 0.1 nM.
Regarding `CCCCCC(=O)N[C@@H](Cc1ccc(N)cc1)C(=O)N[C@@H](CCC(=O)N[C@@H](CC(C)C)C(=O)[C@@]1(C)CO1)C(=O)N[C@@H](CC(C)C)C(=O)[C@@]1(C)CO1` [Analogue 15, (S)-2-((S)-3-(4-Aminophenyl)-2-hexanamidopropanamido)-N1,N5-bis((S)-4-methyl-1-((R)2-methyloxiran-2-yl)-1-oxopentan-2-yl)pentanediamide], the IC50 is 5.6 nM in assay [1]; 315 nM in assay [4]; 21 nM in assay [5]; above 1000 nM in assay [6]; 29.8 nM in assay [2] (setting [8]); 30 nM in assay [7]. Besides, in assay [3] (setting [9]), the IC50 was 53 nM.
`CCCCCC(=O)NC(C(=O)NC(CCSC)C(=O)NC(CC(C)C)C(=O)C1(C)CO1)C(C)C` (stereo not shown) [Analogue 21]: the IC50 came out at 27 ± 2.6 nM in assay [2] (read-out: NCI-H460 IC50, Table 2, NCI-H460 cell line) and 22 nM in assay [3] (read-out: HCT116 IC50, Table 2, HCT116 cell line).
Consider `CCCCCC(=O)N[C@H](C(=O)N[C@@H](CCS(C)(=O)=O)C(=O)N[C@@H](CC(C)C)C(=O)[C@@]1(C)CO1)C(C)C` [carmaphycin B, reference compound], for which the IC50 in assay [2] (read-out: NCI-H460 IC50, Table 1, NCI-H460 cell line) was determined as 6 nM.

(Values after PMC6248884 (European journal of medicinal chemistry, 2018).)
